Calls of active or inactive are those of the source. No cut-off for these calls is given here.
Columns and labels:
Assay type in all cases: functional
Pseudomonas fuscovaginae = test: Antibacterial activity against Pseudomonas fuscovaginae UPB0736 assessed as growth inhibition at 25 to 100 ug measured after 1 to 2 days
How it was run: (§1)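 Agar well diffusion. Each pathogen culture was mixed with top agar (PSA, KB or LB; 0.75% w/v agar) at 45 °C, 50 µL culture per 10 mL, and poured over LB plates bearing wells. Compound (25 or 100 µg in 50 µL DMSO) was added to the wells; 50 µL DMSO served as negative control. Plates were incubated at 30 °C for 1–2 days. The inhibition zone was measured in mm, including the 4 mm well. Three repeats, SD.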

Burkholderia glumae = test: Antibacterial activity against Burkholderia glumae AU6208 assessed as growth inhibition at 25 to 100 ug measured after 1 to 2 days; how it was run: as §1
[1] = test system: Xanthomonas oryzae pv. oryzae; test: Antibacterial activity against Xanthomonas oryzae pv. oryzae XKK.12 assessed as growth inhibition at 5.2 X 10^-3 M measured after 1 to 2 days; how it was run: as §1
[2] = test system: Xanthomonas oryzae pv. oryzae; test: Antibacterial activity against Xanthomonas oryzae pv. oryzae XKK.12 assessed as growth inhibition at 1.3 X 10^-3 M measured after 1 to 2 days; how it was run: as §1
[3] = test system: Xanthomonas oryzae pv. oryzae; test: Antibacterial activity against Xanthomonas oryzae pv. oryzae XKK.12 assessed as growth inhibition at 5.7 X 10^-3 M measured after 1 to 2 days; details: read-out: IZ; how it was run: as §1
[4] = test system: Xanthomonas oryzae pv. oryzae; test: Bactericidal activity against Xanthomonas oryzae pv. oryzae XKK.12 assessed as growth inhibition at 0.5 to 1.5 X 10^-4 M measured after 6 to 24 hrs
[5] = test system: Xanthomonas oryzae pv. oryzae; test: Antibacterial activity against Xanthomonas oryzae pv. oryzae XKK.12 assessed as growth inhibition at 25 to 100 ug measured after 1 to 2 days; how it was run: as §1
[6] = test system: Xanthomonas oryzae pv. oryzae; test: Bactericidal activity against Xanthomonas oryzae pv. oryzae XKK.12 assessed as decrease in survival rate at 0.5 to 1.5 X 10^-4 M measured after 6 to 24 hrs
[7] = test system: Xanthomonas oryzae pv. oryzae; test: Antibacterial activity against Xanthomonas oryzae pv. oryzae XKK.12 assessed as growth inhibition at 1.5 X 10^-3 M measured after 1 to 2 days; how it was run: as §1
[8] = test system: Xanthomonas oryzae pv. oryzae; test: Antibacterial activity against Xanthomonas oryzae pv. oryzae XKK.12 assessed as growth inhibition at 6 X 10^-3 M measured after 1 to 2 days; details: for zone of inhibition at 6000 µM: read-out: IZ; how it was run: as §1
[9] = test system: Xanthomonas oryzae pv. oryzae; test: Antibacterial activity against Xanthomonas oryzae pv. oryzae XKK.12 assessed as growth inhibition at 6 X 10^-3 measured after 1 to 2 days relative to ampicillin
[10] = test system: Xanthomonas oryzae pv. oryzae; test: Antibacterial activity against Xanthomonas oryzae pv. oryzae XKK.12 assessed as growth inhibition at 1.0 X 10^-3 M measured after 1 to 2 days; how it was run: as §1
[11] = test system: Xanthomonas oryzae pv. oryzae; test: Antibacterial activity against Xanthomonas oryzae pv. oryzae XKK.12 assessed as growth inhibition at 4 X 10^-3 M measured after 1 to 2 days; how it was run: as §1
[12] = test system: Xanthomonas oryzae pv. oryzae; test: Bacteriostatic activity against Xanthomonas oryzae pv. oryzae XKK.12 assessed as growth inhibition at 0.5 to 1.5 X 10^-4 M measured after 1 to 2 days
[13] = test system: Xanthomonas oryzae pv. oryzae; test: Antibacterial activity against Xanthomonas oryzae pv. oryzae XKK.12 assessed as growth inhibition at 2 X 10^-3 M measured after 1 to 2 days; details: read-out: IZ; how it was run: as §1
[14] = test system: Xanthomonas oryzae pv. oryzae; test: Antibacterial activity against Xanthomonas oryzae pv. oryzae XKK.12 assessed as growth inhibition at 0.5 X 10^-3 M measured after 1 to 2 days; how it was run: as §1
[15] = test system: Xanthomonas oryzae pv. oryzae; test: Antibacterial activity against Xanthomonas oryzae pv. oryzae XKK.12 assessed as growth inhibition at 2 X 10^-3 measured after 1 to 2 days relative to ampicillin
[16] = test system: Xanthomonas oryzae pv. oryzae; test: Antibacterial activity against Xanthomonas oryzae pv. oryzae XKK.12 assessed as growth inhibition at 5.2 X 10^-3 measured after 1 to 2 days relative to ampicillin
[17] = test system: Xanthomonas oryzae pv. oryzae; test: Antibacterial activity against Xanthomonas oryzae pv. oryzae XKK.12 assessed as growth inhibition at 5.6 X 10^-3 M measured after 1 to 2 days; how it was run: as §1
[18] = test system: Xanthomonas oryzae pv. oryzae; test: Antibacterial activity against Xanthomonas oryzae pv. oryzae XKK.12 assessed as growth inhibition at 1.4 X 10^-3 M measured after 1 to 2 days; how it was run: as §1

## C=C[C@@]1(C)CC[C@]2(O)[C@@]3(C(=O)OC)CCCC(C)(C)[C@@H]3C(=O)C(=O)[C@@]23C[C@@H]13
Pseudomonas fuscovaginae
  Activity: inactive
Burkholderia glumae
  Activity: inactive
[1]
  inhibition zone (IZ): inactive
[2]
  inhibition zone (IZ): inactive

## CC1(C)S[C@@H]2[C@H](NC(=O)[C@H](N)c3ccccc3)C(=O)N2[C@H]1C(=O)O [AMPICILLIN]
[3]
  zone of inhibition at 5700 µM: 52 mm

## C=C[C@]1(C)C=C2C(=O)[C@@]3(O)OC(=O)[C@@]4(CCCC(C)(C)[C@H]34)[C@@]2(O)CC1 [SPHAEROPSIDIN A]
[4]
  Activity: Active
[5]
  Activity: Active
[6]
  Activity: Active
[7]; read-out: IZ
  zone of inhibition at 1500 µM: 18.3 mm
[8]
  zone of inhibition at 6000 µM: 25.5 mm
[9]
  growth inhibition (GI): 49%

## C=C[C@]1(C)C=C2[C@@H](O)C[C@H]3C(C)(C)CCC[C@]3(C(=O)O)[C@@]2(O)CC1
Pseudomonas fuscovaginae
  Activity: inactive
Burkholderia glumae
  Activity: inactive
[7]
  inhibition zone (IZ): inactive
[8]
  inhibition zone (IZ): inactive

## C=C[C@]1(C)C=C2C3(CO3)C(=O)[C@H]3C(C)(C)CCC[C@]3(C(=O)OC)[C@@]2(OC)CC1 (some centres undefined)
Pseudomonas fuscovaginae
  Activity: inactive
Burkholderia glumae
  Activity: inactive
[1]
  inhibition zone (IZ): inactive
[2]
  inhibition zone (IZ): inactive

## C=C[C@]1(C)C=C2[C@@H](OC(C)=O)[C@@]3(O)OC(=O)[C@@]4(CCCC(C)(C)[C@H]34)[C@@]2(O)CC1
Pseudomonas fuscovaginae
  Activity: inactive
Burkholderia glumae
  Activity: inactive
[10]
  inhibition zone (IZ): inactive
[11]
  inhibition zone (IZ): inactive

## CC[C@]1(C)C=C2C(=O)[C@@]3(O)OC(=O)[C@@]4(CCCC(C)(C)[C@H]34)[C@@]2(O)CC1
Pseudomonas fuscovaginae
  Activity: inactive
Burkholderia glumae
  Activity: inactive
[7]
  inhibition zone (IZ): inactive
[12]
  Activity: Active
[8]
  zone of inhibition at 6000 µM: 11.6 mm
[9]
  growth inhibition (GI): 22.3%

## C=C[C@]1(C)C=C2C3(CO3)C(=O)[C@H]3C(C)(C)CCC[C@]3(C(=O)OC)[C@@]2(O)CC1 (some centres undefined)
Pseudomonas fuscovaginae
  Activity: inactive
Burkholderia glumae
  Activity: inactive
[1]
  inhibition zone (IZ): inactive
[2]
  inhibition zone (IZ): inactive

## C=C[C@]1(C)C=C2C(=O)C[C@H]3C(C)(C)CCC[C@]3(C(=O)O)[C@@]2(O)CC1
Pseudomonas fuscovaginae
  Activity: inactive
Burkholderia glumae
  Activity: inactive
[7]
  inhibition zone (IZ): inactive
[8]
  inhibition zone (IZ): inactive

## C=C[C@]1(C)C=C2[C@@H](O)[C@@]3(O)OC(=O)[C@@]4(CCCC(C)(C)[C@H]34)[C@@]2(O)CC1
Pseudomonas fuscovaginae
  Activity: inactive
Burkholderia glumae
  Activity: inactive
[7]
  inhibition zone (IZ): inactive
[8]
  inhibition zone (IZ): inactive

## C=C[C@@]1(C)CCC2=C(C(=O)[C@@]3(OC(C)=O)OC(=O)[C@@]24CCCC(C)(C)[C@H]34)C1OC(C)=O (some centres undefined)
Pseudomonas fuscovaginae
  Activity: inactive
Burkholderia glumae
  Activity: inactive
[13]
  zone of inhibition at 2000 µM: 15.3 mm
[12]
  Activity: Active
[14]
  inhibition zone (IZ): inactive
[15]
  inhibition (INH): 29.4%

## C=C[C@]1(C)C=C2C(=O)[C@@]3(OC(C)=O)OC(=O)[C@@]4(CCCC(C)(C)[C@H]34)[C@@]2(O)CC1
[4]
  Activity: Active
Pseudomonas fuscovaginae
  Activity: inactive
Burkholderia glumae
  Activity: inactive
[1]; read-out: IZ
  zone of inhibition at 5200 µM: 20.7 mm
[2]; read-out: IZ
  zone of inhibition at 1300 µM: 15.8 mm
[12]
  Activity: Active
[16]
  inhibition (INH): 39.8%

## CC[C@]1(C)C=C2[C@@H](O)[C@@]3(O)OC(=O)[C@@]4(CCCC(C)(C)[C@H]34)[C@@]2(O)CC1
Pseudomonas fuscovaginae
  Activity: inactive
Burkholderia glumae
  Activity: inactive
[7]
  inhibition zone (IZ): inactive
[12]
  Activity: inactive
[8]
  zone of inhibition at 6000 µM: 8.9 mm

## C=C[C@@]1(C)CC[C@@]2(O)C(=C1C)C(=O)C(=O)[C@H]1C(C)(C)CCC[C@@]12C(=O)OC
Pseudomonas fuscovaginae
  Activity: inactive
Burkholderia glumae
  Activity: inactive
[17]
  inhibition zone (IZ): inactive
[18]
  inhibition zone (IZ): inactive

## C=C[C@]1(C)C=C(C=O)[C@@]2(CC1)OC(=O)[C@H]1C(C)(C)CCC[C@@]12C(=O)O
Pseudomonas fuscovaginae
  Activity: inactive
Burkholderia glumae
  Activity: inactive
[7]
  inhibition zone (IZ): inactive
[8]
  inhibition zone (IZ): inactive

## C=C[C@]1(C)C=C2[C@@H](O)C(=O)[C@H]3C(C)(C)CCC[C@]3(C(=O)OC)[C@@]2(O)CC1
Pseudomonas fuscovaginae
  Activity: inactive
Burkholderia glumae
  Activity: inactive
[17]
  inhibition zone (IZ): inactive
[18]
  inhibition zone (IZ): inactive

## C=C[C@]1(C)C=C2C(=O)C[C@H]3C(C)(C)CCC[C@]3(C(=O)OC)[C@@]2(O)CC1
Pseudomonas fuscovaginae
  Activity: inactive
Burkholderia glumae
  Activity: inactive
[7]
  inhibition zone (IZ): inactive
[8]
  inhibition zone (IZ): inactive

## CC[C@]1(C)C=C2[C@@H](OC(C)=O)[C@@]3(O)OC(=O)[C@@]4(CCCC(C)(C)[C@H]34)[C@@]2(O)CC1
Pseudomonas fuscovaginae
  Activity: inactive
Burkholderia glumae
  Activity: inactive
[1]
  inhibition zone (IZ): inactive
[2]
  inhibition zone (IZ): inactive
